Legend:
Assay type in all cases: toxicity, cell-based
[1] = test system: HEK-293T; test: Incucyte cell viability with HEK293T; details: human, 10 µM, compound concentration 10 uM; further: filed as whole numbers so only -1 and 0 and 1 occur
[2] = test system: Fibroblast; test: Incucyte cell viability with human fibroblast; details: 10 µM, compound concentration 10 uM; further: filed as whole numbers so only -1 and 0 and 1 occur
[3] = test system: HEK-293T; test: Multiplex assay against HEK293T; details: human;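 on Population Tubulin-Different-Phenotype (%): share of the cells with healthy nuclei that show this phenotype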
Summary of the method: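 Live cells were stained at seeding with Hoechst33342, BioTracker Green Microtubule Cytoskeleton Dye, MitoTracker Red and Annexin V Alexa Fluor 680, then imaged on a CQ1 microscope at 37°C and 5% CO2 after compound addition. CellPathfinder machine-learning gating split cells into Hoechst high-intensity objects or normal cells. Normal cells were split into healthy, pyknosed or fragmented nuclei, and pyknosed cells into mitotic or apoptotic. Tubulin, mitochondrial-mass and membrane-permeability phenotypes are per cents of healthy-nucleus cells.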

[4] = 0 h, replicate number 1, timepoint 0 hours
[5] = 6 h, replicate number 1, timepoint 6 hours
[6] = 12 h, replicate number 1, timepoint 12 hours
[7] = 18 h, replicate number 1, timepoint 18 hours
[8] = 24 h, replicate number 1, timepoint 24 hours
[9] = 12 h, 1 µM, compound concentration 1 uM, replicate 1
[10] = 12 h, 1 µM, compound concentration 1 uM, replicate 2
[11] = 12 h, 10 µM, compound concentration 10 uM, replicate 1
[12] = 12 h, 10 µM, compound concentration 10 uM, replicate 2
[13] = 24 h, 1 µM, compound concentration 1 uM, replicate 1
[14] = 24 h, 1 µM, compound concentration 1 uM, replicate 2
[15] = 24 h, 10 µM, compound concentration 10 uM, replicate 1
[16] = 24 h, 10 µM, compound concentration 10 uM, replicate 2
[17] = 48 h, 1 µM, compound concentration 1 uM, replicate 1
[18] = 48 h, 1 µM, compound concentration 1 uM, replicate 2
[19] = 48 h, 10 µM, compound concentration 10 uM, replicate 1
[20] = 48 h, 10 µM, compound concentration 10 uM, replicate 2

SMILES: N#Cc1cccc(C(=O)Nc2cc(-c3ccccc3)nn2-c2ccccc2)c1
- Growth Rate [1, 4]: 0
- Growth Rate [1, 5]: 0
- Growth Rate [1, 6]: 0
- Growth Rate [1, 7]: 0
- Growth Rate [1, 8]: 0
- Growth Rate [2, 4]: 0
- Growth Rate [2, 5]: 0
- Growth Rate [2, 6]: 0
- Growth Rate [2, 7]: 0
- Growth Rate ([2]; 18 h, replicate number 2, timepoint 18 hours): 1
- Growth Rate [2, 8]: 0
- Growth Rate ([2]; 24 h, replicate number 2, timepoint 24 hours): 1
- Population Apoptotic (%) [3, 9]: 48%
- Population Healthy Nuclei (%) [3, 9]: 41%
- Population Hoechst High Intensity Objects (%) [3, 9]: 13%
- Population Membrane Permeable-Phenotype (%) [3, 9]: 2%
- Population Mitochondria Different-Phenotype (%) [3, 9]: 85%
- Population Mitotic Cells (%) [3, 9]: 51%
- Population Normal (%) [3, 9]: 86%
- Population Pyknosed Nuclei (%) [3, 9]: 49%
- Population Tubulin-Different-Phenotype (%) [3, 9]: 64%
- Total Cell Count [3, 9]: 315
- Population Apoptotic (%) [3, 10]: 16%
- Population Fragmented Nuclei (%) [3, 10]: 8%
- Population Healthy Nuclei (%) [3, 10]: 42%
- Population Hoechst High Intensity Objects (%) [3, 10]: 6%
- Population Membrane Permeable-Phenotype (%) [3, 10]: 18%
- Population Mitochondria Different-Phenotype (%) [3, 10]: 23%
- Population Mitotic Cells (%) [3, 10]: 83%
- Population Normal (%) [3, 10]: 93%
- Population Pyknosed Nuclei (%) [3, 10]: 48%
- Population Tubulin-Different-Phenotype (%) [3, 10]: 45%
- Total Cell Count [3, 10]: 182
- Population Apoptotic (%) [3, 11]: 73%
- Population Fragmented Nuclei (%) [3, 11]: 8%
- Population Healthy Nuclei (%) [3, 11]: 33%
- Population Hoechst High Intensity Objects (%) [3, 11]: 14%
- Population Membrane Permeable-Phenotype (%) [3, 11]: 5%
- Population Mitochondria Different-Phenotype (%) [3, 11]: 97%
- Population Mitotic Cells (%) [3, 11]: 26%
- Population Normal (%) [3, 11]: 86%
- Population Pyknosed Nuclei (%) [3, 11]: 57%
- Total Cell Count [3, 11]: 300
- Population Apoptotic (%) [3, 12]: 45%
- Population Fragmented Nuclei (%) [3, 12]: 5%
- Population Healthy Nuclei (%) [3, 12]: 25%
- Population Hoechst High Intensity Objects (%) [3, 12]: 5%
- Population Membrane Permeable-Phenotype (%) [3, 12]: 14%
- Population Mitochondria Different-Phenotype (%) [3, 12]: 73%
- Population Mitotic Cells (%) [3, 12]: 54%
- Population Normal (%) [3, 12]: 94%
- Population Pyknosed Nuclei (%) [3, 12]: 68%
- Population Tubulin-Different-Phenotype (%) [3, 12]: 100%
- Total Cell Count [3, 12]: 174
- Population Apoptotic (%) [3, 13]: 45%
- Population Fragmented Nuclei (%) [3, 13]: 9%
- Population Healthy Nuclei (%) [3, 13]: 37%
- Population Hoechst High Intensity Objects (%) [3, 13]: 12%
- Population Membrane Permeable-Phenotype (%) [3, 13]: 4%
- Population Mitochondria Different-Phenotype (%) [3, 13]: 61%
- Population Mitotic Cells (%) [3, 13]: 54%
- Population Normal (%) [3, 13]: 87%
- Population Pyknosed Nuclei (%) [3, 13]: 53%
- Population Tubulin-Different-Phenotype (%) [3, 13]: 51%
- Total Cell Count [3, 13]: 328
- Population Apoptotic (%) [3, 14]: 12%
- Population Fragmented Nuclei (%) [3, 14]: 6%
- Population Healthy Nuclei (%) [3, 14]: 53%
- Population Hoechst High Intensity Objects (%) [3, 14]: 4%
- Population Membrane Permeable-Phenotype (%) [3, 14]: 14%
- Population Mitochondria Different-Phenotype (%) [3, 14]: 21%
- Population Mitotic Cells (%) [3, 14]: 88%
- Population Normal (%) [3, 14]: 95%
- Population Pyknosed Nuclei (%) [3, 14]: 39%
- Population Tubulin-Different-Phenotype (%) [3, 14]: 45%
- Total Cell Count [3, 14]: 200
- Population Apoptotic (%) [3, 15]: 65%
- Population Fragmented Nuclei (%) [3, 15]: 7%
- Population Healthy Nuclei (%) [3, 15]: 27%
- Population Hoechst High Intensity Objects (%) [3, 15]: 15%
- Population Membrane Permeable-Phenotype (%) [3, 15]: 4%
- Population Mitochondria Different-Phenotype (%) [3, 15]: 97%
- Population Mitotic Cells (%) [3, 15]: 34%
- Population Normal (%) [3, 15]: 84%
- Population Pyknosed Nuclei (%) [3, 15]: 65%
- Population Tubulin-Different-Phenotype (%) [3, 15]: 95%
- Total Cell Count [3, 15]: 309
- Population Apoptotic (%) [3, 16]: 67%
- Population Fragmented Nuclei (%) [3, 16]: 5%
- Population Healthy Nuclei (%) [3, 16]: 31%
- Population Hoechst High Intensity Objects (%) [3, 16]: 4%
- Population Membrane Permeable-Phenotype (%) [3, 16]: 8%
- Population Mitochondria Different-Phenotype (%) [3, 16]: 84%
- Population Mitotic Cells (%) [3, 16]: 33%
- Population Normal (%) [3, 16]: 95%
- Population Pyknosed Nuclei (%) [3, 16]: 62%
- Population Tubulin-Different-Phenotype (%) [3, 16]: 100%
- Total Cell Count [3, 16]: 167
- Population Apoptotic (%) [3, 17]: 46%
- Population Fragmented Nuclei (%) [3, 17]: 11%
- Population Healthy Nuclei (%) [3, 17]: 49%
- Population Hoechst High Intensity Objects (%) [3, 17]: 15%
- Population Membrane Permeable-Phenotype (%) [3, 17]: 4%
- Population Mitochondria Different-Phenotype (%) [3, 17]: 29%
- Population Mitotic Cells (%) [3, 17]: 53%
- Population Normal (%) [3, 17]: 84%
- Population Pyknosed Nuclei (%) [3, 17]: 38%
- Population Tubulin-Different-Phenotype (%) [3, 17]: 44%
- Total Cell Count [3, 17]: 415
- Population Apoptotic (%) [3, 18]: 19%
- Population Fragmented Nuclei (%) [3, 18]: 6%
- Population Healthy Nuclei (%) [3, 18]: 77%
- Population Hoechst High Intensity Objects (%) [3, 18]: 4%
- Population Membrane Permeable-Phenotype (%) [3, 18]: 15%
- Population Mitochondria Different-Phenotype (%) [3, 18]: 4%
- Population Mitotic Cells (%) [3, 18]: 80%
- Population Normal (%) [3, 18]: 95%
- Population Pyknosed Nuclei (%) [3, 18]: 16%
- Population Tubulin-Different-Phenotype (%) [3, 18]: 42%
- Total Cell Count [3, 18]: 356
- Population Apoptotic (%) [3, 19]: 53%
- Population Fragmented Nuclei (%) [3, 19]: 14%
- Population Healthy Nuclei (%) [3, 19]: 23%
- Population Hoechst High Intensity Objects (%) [3, 19]: 11%
- Population Membrane Permeable-Phenotype (%) [3, 19]: 5%
- Population Mitochondria Different-Phenotype (%) [3, 19]: 78%
- Population Mitotic Cells (%) [3, 19]: 46%
- Population Normal (%) [3, 19]: 88%
- Population Pyknosed Nuclei (%) [3, 19]: 62%
- Population Tubulin-Different-Phenotype (%) [3, 19]: 100%
- Total Cell Count [3, 19]: 332
- Population Apoptotic (%) [3, 20]: 63%
- Population Fragmented Nuclei (%) [3, 20]: 6%
- Population Healthy Nuclei (%) [3, 20]: 42%
- Population Hoechst High Intensity Objects (%) [3, 20]: 7%
- Population Membrane Permeable-Phenotype (%) [3, 20]: 17%
- Population Mitochondria Different-Phenotype (%) [3, 20]: 65%
- Population Mitotic Cells (%) [3, 20]: 36%
- Population Normal (%) [3, 20]: 92%
- Population Pyknosed Nuclei (%) [3, 20]: 50%
- Population Tubulin-Different-Phenotype (%) [3, 20]: 98%
- Total Cell Count [3, 20]: 204

Reference: ChEMBL document CHEMBL4689842, “EUbOPEN Chemogenomics Library wave 1” (2021)
